According to ChEMBL document CHEMBL4190402, “Development of a Novel Human Parathyroid Hormone Receptor 1 (hPTHR1) Agonist (CH5447240), a Potent and Orally Available Small Molecule for Treatment of Hypoparathyroidism” (J Med Chem, 2018):
In brackets after ≈: the same amount, converted by molar mass. Values belong to the molecule of their own block, whether it stands above or below them. Activity calls are given as the source filed them. The calls are words filed in the database; no cut-off is given here.

Key:
[1] = test system: Rattus norvegicus; assay: Tmax in Sprague-Dawley rat at 5 ug/kg, sc; format: ADME, organism-based; conditions: in vivo, 0.005 mg/kg
[2] = Half life in Sprague-Dawley rat at 5 ug/kg, sc; format: ADME, organism-based; conditions: in vivo, 0.005 mg/kg
[3] = AUC (infinity) in Crl:CD/SD IGS, CRJ rat at 3 mg/kg, po by LC-MS/MS analysis; format: ADME, organism-based; parameters: dose 3 mg/kg, time infinity, route oral; conditions: in vivo
Procedure, shortened: (§1)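 Female 5-week-old rats, two per dose group, given 3 mg/kg orally or intravenously. Oral blood samples at 15 and 30 min, 1, 2, 4 and 6 h; intravenous sample at 3 min. Plasma drug measured by LC-MS/MS (detection limit 0.3 ng/ml). Parameters derived by noncompartmental analysis; mean of n=2.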

[4] = Half life in Crl:CD/SD IGS, CRJ rat at 3 mg/kg, iv by LC-MS/MS analysis; format: ADME, organism-based; conditions: in vivo; procedure, shortened: as §1
[5] = Oral bioavailability in Crl:CD/SD IGS, CRJ rat at 3 mg/kg by LC-MS/MS analysis; format: ADME, organism-based; conditions: in vivo; procedure, shortened: as §1
[6] = Intrinsic clearance in human liver microsomes assessed per mg protein at 1 uM after 30 mins in presence of NADPH by LC-MS/MS analysis; format: ADME, microsome; conditions: read-out: CLH
[7] = AUC (infinity) in Crl:CD/SD IGS, CRJ rat at 3 mg/kg, iv by LC-MS/MS analysis; format: ADME, organism-based; parameters: dose 3 mg/kg, route intravenous, time infinity; conditions: in vivo; procedure, shortened: as §1
[8] = Intrinsic clearance in human liver microsomes assessed per mg protein at 1 uM after 30 mins in absence of NADPH by LC-MS/MS analysis; format: ADME, microsome; conditions: microsomes, 0.5 h, 1 µM
[9] = Tmax in Crl:CD/SD IGS, CRJ rat at 3 mg/kg, po by LC-MS/MS analysis; format: ADME, organism-based; conditions: in vivo; procedure, shortened: as §1
[10] = biological target: T1, Parathyroid hormone/parathyroid hormone-related peptide receptor (Homo sapiens, UniProt Q03431); assay: Displacement of 125I-PTH (1 to 15 residues) from human PTHR1 expressed in African green monkey COS7 cell membranes at 300 uM after 90 mins by gamma counting analysis
T1 sequence (Q03431 whole entry): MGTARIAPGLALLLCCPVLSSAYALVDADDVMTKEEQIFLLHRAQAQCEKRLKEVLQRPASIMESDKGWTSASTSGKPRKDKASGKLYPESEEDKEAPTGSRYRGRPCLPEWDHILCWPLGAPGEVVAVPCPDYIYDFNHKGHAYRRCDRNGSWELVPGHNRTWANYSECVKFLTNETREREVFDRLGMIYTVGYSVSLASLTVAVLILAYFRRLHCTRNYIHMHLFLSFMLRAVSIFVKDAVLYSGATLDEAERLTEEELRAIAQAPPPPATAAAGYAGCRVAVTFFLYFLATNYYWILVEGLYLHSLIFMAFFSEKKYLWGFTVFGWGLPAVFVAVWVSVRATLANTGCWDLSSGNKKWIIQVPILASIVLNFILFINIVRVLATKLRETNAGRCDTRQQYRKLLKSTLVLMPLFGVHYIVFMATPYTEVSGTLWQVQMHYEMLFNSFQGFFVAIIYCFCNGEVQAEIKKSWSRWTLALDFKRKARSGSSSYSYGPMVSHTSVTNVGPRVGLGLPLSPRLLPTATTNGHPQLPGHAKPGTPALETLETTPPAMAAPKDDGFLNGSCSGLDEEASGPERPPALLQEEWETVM

[11] = Solubility of the compound in FaSSIF at 1 mM by HPLC-UV analysis; format: physicochemical; conditions: FaSSIF
Procedure, shortened: (§2)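 A 1 mM DMSO stock (50 µL) was freeze-dried, then the residue taken up in 50 mM PBS pH 6.5 or FaSSIF pH 6.5. Sonicated 10 min, shaken 2 h, centrifuged, filtered. Filtrate concentration determined by HPLC-UV against each compound's calibration curve.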

[12] = biological target: T2, Parathyroid hormone/parathyroid hormone-related peptide receptor (Homo sapiens) (UniProt Q03431); assay: Displacement of 125I-PTH (1 to 15 residues) from human PTHR1 expressed in African green monkey COS7 cell membranes after 90 mins by gamma counting analysis
T2 sequence (whole entry): T1 sequence (Q03431 whole entry)
Procedure, shortened: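 Competition binding on membranes from COS-7 cells expressing human PTHR1. Incubated 90 min at room temperature, vacuum-filtered and washed, filter radioactivity gamma-counted. Nonspecific binding defined with excess (1x10^4 M as printed) unlabeled PTH(1-34).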

[13] = biological target: T2, Parathyroid hormone/parathyroid hormone-related peptide receptor (Homo sapiens); assay: Ratio of IC50 for displacement of 125I-PTH (1 to 15 residues) from human PTHR1 expressed in African green monkey COS7 cell membranes to EC50 for agonist activity at human PTHR1 expressed in HKRKB7 cells assessed as accumulation of intracellular cAMP; format: functional
[14] = Clearance in Crl:CD/SD IGS, CRJ rat at 3 mg/kg, po by LC-MS/MS analysis; format: ADME, organism-based; conditions: in vivo; procedure, shortened: as §1
[15] = test system: LLC-PK1; assay: Induction of cAMP production in porcine LLC-PK1 cells after 20 mins by enzyme immunoassay; format: functional, cell-based; conditions: Sus scrofa
Procedure, shortened: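 Counter-screen on parent LLC-PK1 cells lacking hPTHR1. Conditions match the HKRK-B7 assay: 20 min at 37°C in IBMX-containing assay medium, then cAMP read by EIA.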

[16] = biological target: hERG (KCNH2) (Homo sapiens, UniProt Q12809); assay: Inhibition of human ERG at a holding potential of -80 mV at 10 uM by automated patch clamp electrophysiology method
Chain of hERG (KCNH2) (Q12809 whole entry): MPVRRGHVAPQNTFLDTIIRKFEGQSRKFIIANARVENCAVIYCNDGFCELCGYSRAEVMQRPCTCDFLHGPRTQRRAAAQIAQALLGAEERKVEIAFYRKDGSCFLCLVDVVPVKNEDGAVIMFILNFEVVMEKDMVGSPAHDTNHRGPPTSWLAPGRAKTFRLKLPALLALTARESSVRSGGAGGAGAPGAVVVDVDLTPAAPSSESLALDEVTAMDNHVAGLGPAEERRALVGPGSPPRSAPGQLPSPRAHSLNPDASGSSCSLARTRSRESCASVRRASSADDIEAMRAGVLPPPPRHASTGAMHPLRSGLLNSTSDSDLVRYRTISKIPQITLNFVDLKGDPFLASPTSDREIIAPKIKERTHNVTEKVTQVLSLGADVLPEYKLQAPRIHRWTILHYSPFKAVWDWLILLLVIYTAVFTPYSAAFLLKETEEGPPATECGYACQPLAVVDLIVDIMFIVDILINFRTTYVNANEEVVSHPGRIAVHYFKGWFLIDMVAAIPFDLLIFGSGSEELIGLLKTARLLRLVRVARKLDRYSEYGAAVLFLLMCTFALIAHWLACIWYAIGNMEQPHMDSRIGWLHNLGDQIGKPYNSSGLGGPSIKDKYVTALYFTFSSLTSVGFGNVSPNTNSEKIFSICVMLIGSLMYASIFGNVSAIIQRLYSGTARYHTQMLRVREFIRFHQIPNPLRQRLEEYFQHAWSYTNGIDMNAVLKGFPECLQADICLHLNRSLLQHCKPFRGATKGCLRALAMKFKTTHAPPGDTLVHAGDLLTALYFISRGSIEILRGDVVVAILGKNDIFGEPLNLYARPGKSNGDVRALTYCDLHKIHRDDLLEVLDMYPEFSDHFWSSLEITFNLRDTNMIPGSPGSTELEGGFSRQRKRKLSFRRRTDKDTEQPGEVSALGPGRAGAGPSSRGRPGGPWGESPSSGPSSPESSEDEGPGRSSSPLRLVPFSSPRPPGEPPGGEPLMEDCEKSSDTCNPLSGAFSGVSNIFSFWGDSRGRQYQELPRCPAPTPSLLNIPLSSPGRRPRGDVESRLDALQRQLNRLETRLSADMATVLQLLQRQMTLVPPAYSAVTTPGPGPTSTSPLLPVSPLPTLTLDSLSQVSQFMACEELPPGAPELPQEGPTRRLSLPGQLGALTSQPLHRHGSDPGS

[17] = Half life in Crl:CD/SD IGS, CRJ rat at 3 mg/kg, po by LC-MS/MS analysis; format: ADME, organism-based; conditions: in vivo; procedure, shortened: as §1
[18] = Clearance in Crl:CD/SD IGS, CRJ rat at 3 mg/kg, iv by LC-MS/MS analysis; format: ADME, organism-based; conditions: in vivo; procedure, shortened: as §1
[19] = test system: Rattus norvegicus; assay: In vivo agonist activity at PTHR1 in po dosed Crl:CD(SD) rat TPTX model assessed as increase in serum calcium levels administered as single dose measured after 24 hrs by o-cresolphthalein complexone method; format: functional, organism-based
Procedure, shortened: (§3)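 Female 6-week-old Crl:CD(SD) rats after surgical TPTX; those with serum Ca <8.0 mg/dl at day 5 were used, and dosing began day 6. Single oral dose of 6, 19 or 60 mg/kg, or vehicle (10% DMSO/10% Kolliphor EL in 10% HPCD/0.752% glycine buffer), n=5 per group. Jugular blood taken under isoflurane before dosing and at 0.5, 1, 2, 4, 6, 10 and 24 h. Serum Ca measured by o-CPC, Pi by xanthine oxidase.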

[20] = Solubility of the compound in PBS at pH 6.5 at 1 mM by HPLC-UV analysis; format: physicochemical; conditions: PBS, pH 6.5; procedure, shortened: as §2
[21] = Cmax in Crl:CD/SD IGS, CRJ rat at 3 mg/kg, po by LC-MS/MS analysis; format: ADME, organism-based; parameters: dose 3 mg/kg, route oral; conditions: in vivo; procedure, shortened: as §1
[22] = biological target: T2, Parathyroid hormone/parathyroid hormone-related peptide receptor (Homo sapiens); assay: (§4) Agonist activity at human PTHR1 expressed in HKRKB7 cells assessed as accumulation of intracellular cAMP after 20 mins by enzyme immunoassay; format: functional, cell-based
Procedure, shortened: (§5)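 HKRK-B7 cells (LLC-PK1 stably expressing hPTHR1), 1.0 x 10^3 per well, seeded overnight, then exposed to serially diluted compound in McCoy's 5A with 2 mg/ml BSA, 1 mmol/l IBMX and 2 mmol/l HEPES for 20 min at 37°C. Cells washed, frozen, lysed in 50 mmol/l HCl, cAMP read by EIA.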

[23] = biological target: T1, Parathyroid hormone/parathyroid hormone-related peptide receptor; assay: as §4; format: functional, cell-based; procedure, shortened: as §5
[24] = test system: Rattus norvegicus; assay: In vivo agonist activity at PTHR1 in po dosed Crl:CD(SD) rat TPTX model assessed as decrease in serum phosphorus levels administered as single dose measured after 24 hrs by xanthine oxidase method; format: functional, organism-based; procedure, shortened: as §3
[25] = Volume of distribution at steady state in Crl:CD/SD IGS, CRJ rat at 3 mg/kg, iv by LC-MS/MS analysis; format: ADME, organism-based; conditions: in vivo, read-out: Vdss; procedure, shortened: as §1

Tmax [1]: 0.25 h
half-life [2]: 0.5 h
Compound: CC[C@H](C)[C@H](NC(=O)[C@H](CCC(=O)O)NC(=O)[C@H](CO)NC(=O)[C@@H](NC(=O)[C@@H](N)CO)C(C)C)C(=O)N[C@@H](CCC(N)=O)C(=O)N[C@@H](CC(C)C)C(=O)N[C@@H](CCSC)C(=O)N[C@@H](Cc1cnc[nH]1)C(=O)N[C@@H](CC(N)=O)C(=O)N[C@@H](CC(C)C)C(=O)NCC(=O)N[C@@H](CCCCN)C(=O)N[C@@H](Cc1cnc[nH]1)C(=O)N[C@@H](CC(C)C)C(=O)N[C@@H](CC(N)=O)C(=O)N[C@@H](CO)C(=O)N[C@@H](CCSC)C(=O)N[C@@H](CCC(=O)O)C(=O)N[C@@H](CCCN=C(N)N)C(=O)N[C@H](C(=O)N[C@@H](CCC(=O)O)C(=O)N[C@@H](Cc1c[nH]c2ccccc12)C(=O)N[C@@H](CC(C)C)C(=O)N[C@@H](CCCN=C(N)N)C(=O)N[C@@H](CCCCN)C(=O)N[C@@H](CCCCN)C(=O)N[C@@H](CC(C)C)C(=O)N[C@@H](CCC(N)=O)C(=O)N[C@@H](CC(=O)O)C(=O)N[C@H](C(=O)N[C@@H](Cc1cnc[nH]1)C(=O)N[C@@H](CC(N)=O)C(=O)N[C@@H](Cc1ccccc1)C(=O)O)C(C)C)C(C)C [TERIPARATIDE]

AUC(0-inf) [3]: 2650 ng·h/mL
half-life [4]: 1.1 h
bioavailability [5]: 55%
microsomal CLint at 1 µM [6]: 45 µL/min/mg
AUC(0-inf) [7]: 4820 ng·h/mL
CLint [8]: 0.14 µL/min/mg
Tmax [9]: 1 h
IC50 [10]: 93.7 µM
solubility at 1000 µM [11]: 250 µg/mL (≈ 483 µM)
inhibition [12]: 75%
Ratio IC50/EC50 [13]: 8
CL/F [14]: 19 mL/min/kg
half-life [17]: 1 h
clearance [18]: 10.4 mL/min/kg
solubility at 1000 µM [20]: 99 µg/mL (≈ 191 µM)
Cmax [21]: 1360 ng/mL
EC20 [22]: 3 µM
EC50 [23]: 12 µM
Vd [25]: 0.395 L/kg
Compound: Cc1cc(N(C)C(N)=O)cc(C)c1CCS(=O)(=O)N1CCC2(CC1)N=C([C@H]1CC[C@H](C)CC1)NC2=O
Activity [15]: inactive
inhibition at 10 µM [16]: 10%
Activity [19]: Dose-dependent effect
Activity [24]: Dose-dependent effect
